Measurements as given in ChEMBL document CHEMBL3046507, “Synthesis and herbicidal activities of novel 3-N-substituted amino-6-methyl-4-(3-trifluoromethylphenyl)pyridazine derivatives” (2008).

How the values were obtained:
Echinochloa crus-galli [1] = assay: Herbicidal activity against Echinochloa crus-galli (barnyard grass) assessed as inhibition of fresh plant weight at 750 g/ha using preemergence protocol measured after 24 days under green house conditions; conditions: pre-emergence
Spirodela polyrhiza [2] = assay: Inhibition of chlorophyll in Spirodela polyrhiza fronds at 1 ug/mL using light intensity of 45 uE/m2/s measured after 7 days; format: functional; conditions: 168 h
How it was run: (§1)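 Giant duckweed assay. Compound in DMF dropped onto filter paper, solvent evaporated 15 min, paper placed in flask with 15 mL fresh medium and shaken >10 min. 10 fronds inoculated per flask and grown 7 days at 23-26 °C, 16 h light/8 h dark, ca. 45 µE m^-2 s^-1. DMF plus medium served as control. Chl extracted in 96% ethanol overnight at 4 °C; OD read at 665 and 649 nm; content expressed as percent of control.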

Echinochloa crus-galli [3] = assay: Herbicidal activity against Echinochloa crus-galli (barnyard grass) assessed as inhibition of fresh plant weight at 750 g/ha using postemergence protocol measured after 24 days under green house conditions; conditions: post-emergence
[4] = test system: Brassica rapa subsp. oleifera; assay: Herbicidal activity against Brassica rapa subsp. oleifera assessed as inhibition of fresh plant weight at 750 g/ha using postemergence protocol measured after 24 days under green house conditions; conditions: post-emergence
Digitaria [5] = assay: Herbicidal activity against Digitaria adscendens assessed as inhibition of fresh plant weight at 750 g/ha using preemergence protocol measured after 24 days under green house conditions; conditions: in Digitaria adscendens, pre-emergence
Amaranthus retroflexus [6] = assay: Herbicidal activity against Amaranthus retroflexus assessed as inhibition of fresh plant weight at 750 g/ha using preemergence protocol measured after 24 days under green house conditions; conditions: pre-emergence
Digitaria [7] = assay: Herbicidal activity against Digitaria adscendens assessed as inhibition of fresh plant weight at 750 g/ha using postemergence protocol measured after 24 days under green house conditions; conditions: in Digitaria adscendens, post-emergence
[8] = test system: Brassica rapa subsp. oleifera; assay: Herbicidal activity against Brassica rapa subsp. oleifera assessed as inhibition of fresh plant weight at 750 g/ha using preemergence protocol measured after 24 days under green house conditions; conditions: pre-emergence
Spirodela polyrhiza [9] = assay: Inhibition of chlorophyll in Spirodela polyrhiza fronds at 10 ug/mL using light intensity of 45 uE/m2/s measured after 7 days; format: functional; conditions: 168 h
How it was run: as §1

Amaranthus retroflexus [10] = assay: Herbicidal activity against Amaranthus retroflexus assessed as inhibition of fresh plant weight at 750 g/ha using postemergence protocol measured after 24 days under green house conditions; conditions: post-emergence

Structure (SMILES): Cc1cc(-c2cccc(C(F)(F)F)c2)c(NC(C)c2ccc(F)cc2)nn1 (stereo not given)
- inhibition at 750 g/ha (Echinochloa crus-galli [1]): 14%
- inhibition at 1 µg/mL (Spirodela polyrhiza [2]): 47%
- inhibition at 750 g/ha (Echinochloa crus-galli [3]): 0%
- inhibition at 750 g/ha [4]: 0%
- inhibition at 750 g/ha (Digitaria [5]): 28%
- inhibition at 750 g/ha (Amaranthus retroflexus [6]): 1%
- inhibition at 750 g/ha (Digitaria [7]): 57%
- inhibition at 750 g/ha [8]: 13%
- inhibition at 10 µg/mL (Spirodela polyrhiza [9]): 79%
- inhibition at 750 g/ha (Amaranthus retroflexus [10]): 1%

Structure (SMILES): Cc1cc(-c2cccc(C(F)(F)F)c2)c(NC(C)c2ccccc2)nn1 (stereo not given)
- inhibition at 750 g/ha (Echinochloa crus-galli [1]): 10%
- inhibition at 1 µg/mL (Spirodela polyrhiza [2]): 31%
- inhibition at 750 g/ha (Echinochloa crus-galli [3]): 43%
- inhibition at 750 g/ha [4]: 0%
- inhibition at 750 g/ha (Digitaria [5]): 12%
- inhibition at 750 g/ha (Amaranthus retroflexus [6]): 10%
- inhibition at 750 g/ha (Digitaria [7]): 54%
- inhibition at 750 g/ha [8]: 12%
- inhibition at 10 µg/mL (Spirodela polyrhiza [9]): 63%
- inhibition at 750 g/ha (Amaranthus retroflexus [10]): 7%

Structure (SMILES): Cc1cc(-c2cccc(C(F)(F)F)c2)c(NCc2ccccc2Cl)nn1
- inhibition at 750 g/ha (Echinochloa crus-galli [1]): 3%
- inhibition at 1 µg/mL (Spirodela polyrhiza [2]): 73%
- inhibition at 750 g/ha (Echinochloa crus-galli [3]): 26%
- inhibition at 750 g/ha [4]: 34%
- inhibition at 750 g/ha (Digitaria [5]): 1%
- inhibition at 750 g/ha (Amaranthus retroflexus [6]): 36%
- inhibition at 750 g/ha (Digitaria [7]): 29%
- inhibition at 750 g/ha [8]: 0%
- inhibition at 10 µg/mL (Spirodela polyrhiza [9]): 90%
- inhibition at 750 g/ha (Amaranthus retroflexus [10]): 33%

Structure (SMILES): Cc1ccc(CNc2nnc(C)cc2-c2cccc(C(F)(F)F)c2)cc1
- inhibition at 750 g/ha (Echinochloa crus-galli [1]): 78%
- inhibition at 1 µg/mL (Spirodela polyrhiza [2]): 34%
- inhibition at 750 g/ha (Echinochloa crus-galli [3]): 0%
- inhibition at 750 g/ha [4]: 20%
- inhibition at 750 g/ha (Digitaria [5]): 64%
- inhibition at 750 g/ha (Amaranthus retroflexus [6]): 31%
- inhibition at 750 g/ha (Digitaria [7]): 54%
- inhibition at 750 g/ha [8]: 16%
- inhibition at 10 µg/mL (Spirodela polyrhiza [9]): 74%
- inhibition at 750 g/ha (Amaranthus retroflexus [10]): 2%

Structure (SMILES): Cc1cc(-c2cccc(C(F)(F)F)c2)c(Nc2ccc(OC(F)(F)F)cc2)nn1
- inhibition at 750 g/ha (Echinochloa crus-galli [1]): 0%
- inhibition at 1 µg/mL (Spirodela polyrhiza [2]): 65%
- inhibition at 750 g/ha (Echinochloa crus-galli [3]): 21%
- inhibition at 750 g/ha [4]: 50%
- inhibition at 750 g/ha (Digitaria [5]): 5%
- inhibition at 750 g/ha (Amaranthus retroflexus [6]): 35%
- inhibition at 750 g/ha (Digitaria [7]): 35%
- inhibition at 750 g/ha [8]: 0%
- inhibition at 10 µg/mL (Spirodela polyrhiza [9]): 83%
- inhibition at 750 g/ha (Amaranthus retroflexus [10]): 26%

Structure (SMILES): Cc1cc(-c2cccc(C(F)(F)F)c2)c(NCc2ccccc2)nn1
- inhibition at 750 g/ha (Echinochloa crus-galli [1]): 0%
- inhibition at 1 µg/mL (Spirodela polyrhiza [2]): 83%
- inhibition at 750 g/ha (Echinochloa crus-galli [3]): 8%
- inhibition at 750 g/ha [4]: 30%
- inhibition at 750 g/ha (Digitaria [5]): 7%
- inhibition at 750 g/ha (Amaranthus retroflexus [6]): 4%
- inhibition at 750 g/ha (Digitaria [7]): 23%
- inhibition at 750 g/ha [8]: 0%
- inhibition at 10 µg/mL (Spirodela polyrhiza [9]): 86%
- inhibition at 750 g/ha (Amaranthus retroflexus [10]): 27%

Structure (SMILES): Cc1cc(-c2cccc(C(F)(F)F)c2)c(Nc2ccccc2C)nn1
- inhibition at 750 g/ha (Echinochloa crus-galli [1]): 0%
- inhibition at 1 µg/mL (Spirodela polyrhiza [2]): 65%
- inhibition at 750 g/ha (Echinochloa crus-galli [3]): 10%
- inhibition at 750 g/ha [4]: 86%
- inhibition at 750 g/ha (Digitaria [5]): 11%
- inhibition at 750 g/ha (Amaranthus retroflexus [6]): 0%
- inhibition at 750 g/ha (Digitaria [7]): 1%
- inhibition at 750 g/ha [8]: 7%
- inhibition at 10 µg/mL (Spirodela polyrhiza [9]): 83%
- inhibition at 750 g/ha (Amaranthus retroflexus [10]): 38%

Structure (SMILES): Cc1cc(-c2cccc(C(F)(F)F)c2)c(NC(C)c2ccc(Cl)cc2)nn1 (stereo not given)
- inhibition at 750 g/ha (Echinochloa crus-galli [1]): 13%
- inhibition at 1 µg/mL (Spirodela polyrhiza [2]): 15%
- inhibition at 750 g/ha (Echinochloa crus-galli [3]): 27%
- inhibition at 750 g/ha [4]: 8%
- inhibition at 750 g/ha (Digitaria [5]): 11%
- inhibition at 750 g/ha (Amaranthus retroflexus [6]): 16%
- inhibition at 750 g/ha (Digitaria [7]): 67%
- inhibition at 750 g/ha [8]: 2%
- inhibition at 10 µg/mL (Spirodela polyrhiza [9]): 23%
- inhibition at 750 g/ha (Amaranthus retroflexus [10]): 17%

Structure (SMILES): Cc1cc(-c2cccc(C(F)(F)F)c2)c(NCc2ccccc2F)nn1
- inhibition at 750 g/ha (Echinochloa crus-galli [1]): 0%
- inhibition at 1 µg/mL (Spirodela polyrhiza [2]): 77%
- inhibition at 750 g/ha (Echinochloa crus-galli [3]): 10%
- inhibition at 750 g/ha [4]: 49%
- inhibition at 750 g/ha (Digitaria [5]): 0%
- inhibition at 750 g/ha (Amaranthus retroflexus [6]): 8%
- inhibition at 750 g/ha (Digitaria [7]): 24%
- inhibition at 750 g/ha [8]: 24%
- inhibition at 10 µg/mL (Spirodela polyrhiza [9]): 81%
- inhibition at 750 g/ha (Amaranthus retroflexus [10]): 44%

Structure (SMILES): COc1ccc(CNc2nnc(C)cc2-c2cccc(C(F)(F)F)c2)cc1
- inhibition at 750 g/ha (Echinochloa crus-galli [1]): 22%
- inhibition at 1 µg/mL (Spirodela polyrhiza [2]): 51%
- inhibition at 750 g/ha (Echinochloa crus-galli [3]): 0%
- inhibition at 750 g/ha [4]: 14%
- inhibition at 750 g/ha (Digitaria [5]): 0%
- inhibition at 750 g/ha (Amaranthus retroflexus [6]): 2%
- inhibition at 750 g/ha (Digitaria [7]): 8%
- inhibition at 750 g/ha [8]: 0%
- inhibition at 10 µg/mL (Spirodela polyrhiza [9]): 84%
- inhibition at 750 g/ha (Amaranthus retroflexus [10]): 18%
